# Most compounds without a hit are left out; they make up all but 2.6% or so of the library.
# CFTR F508del cor: correctors of CFTR F508del function in bronchial epithelial cells; CFBE cells, YFP halide quenching; stimulated with forskolin plus potentiator P3; % fluorescence drop versus neutral controls; 0.36% of 350,000 active; activity (quench increase), % at 7.58 µM;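 active means mean added fluorescence quench of at least 8% versus neutral control, with both replicates also reaching 8%; inconclusive means only one of the mean or replicate conditions met; inactive means mean below 8% and not both replicates reaching 8%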;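 further: cells transiently co-express mutant CFTR-F508del with the halide-sensitive YFP; corrector assay measuring rescue of mutant channel to the surface after 24 h compound exposure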
# E-selectin induc: induces E-selectin expression in human endothelial cells | P16581 | HUVEC E-selectin immunofluorescence imaging; normalized: neutral wells 0, TNF-alpha wells 100 | activation, % at 7.58 µM | 0.37% of 260,000 active | AID 686992;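 active means mean E-selectin-positive cell signal at least 10% of the positive control, reached in at least 60% of replicates, without over 20% cell loss; inconclusive means no rule given, readout overlaps actives, possibly toxicity-flagged; inactive means the rest, including those meeting only one limit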
#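 material = human umbilical vein endothelial cells (HUVEC), E-selectin induction | quantity = 3,000 cells/well | medium = EGM-2 growth medium on 0.1% gelatin-coated wells | technique = immunofluorescence imaging | read-out basis = % PE-positive cells | control set = TNF-alpha positive control, DMSO neutral control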
# miR-122 sensor: miR-122 inhibition in Huh7 cells. Huh7 miR-122 Renilla luciferase sensor, 48 h; neutral wells = 0, positive control = 100. activation (reporter increase), % at 12.5 µM. 0.3% of 340,000 active. AID 602342;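 active means mean replicate activation score at least 90 and every replicate individually at or above 90; inconclusive means only one of the two criteria met; inactive means neither criterion met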;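 further: higher luciferase means less miR-122 activity so hits act as miR-122 inhibitors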
# DENV2 CPE rescue: DENV2-induced cell death inhibition; DENV2-infected cells, cytopathic effect rescue, plate reader; CPE inhibition, % at 9.99 µM; 1.7% of 350,000 active; in the data active means CPE inhibition above about 20%, passing the limit was not always enough; inconclusive means no clear call, values can overlap the other calls; tested in BHK-21 cells;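 further: 0% = median of neutral control wells and 100% = median of positive control wells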
# INS-1E GSIS act: primary screen for activators of insulin secretion dependent on glucose, INS-1E cells, GLuc reporter luminescence; INS-1E GLuc reporter insulin secretion, 2-3 h; AID 743287; 0.61% of 370,000 active; activation, % at 16.6 µM;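 active means lowest replicate activation of at least 40%, so every replicate reaches that level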;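 further: 0% = median of neutral control wells and 100% = median of IBMX positive control wells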
# ERAP1 HTS inh: inhibitors of human ERAP1 aminopeptidase. 0.15% of 340,000 active. inhibition, % at 10.7 µM. Q9NZ08. recombinant ERAP1, Leu-AMC fluorescence, 60 min. AID 652197;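 active means mean replicate inhibition of at least 30%, or all replicates individually reaching that 30% level; inactive means mean below 30% and not every replicate reaching it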;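 further: 0% = neutral control wells and 100% = L-leucinethiol positive control wells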
# An asterisk follows results filed as active; ? = inconclusive; nt = not tested or not shown; ! = a repeat was not active; [ ] = another dose, or the depositor's remark.
SMILES,CFTR F508del cor,E-selectin induc,miR-122 sensor,DENV2 CPE rescue,INS-1E GSIS act,ERAP1 HTS inh
O=C(c1coc2ccc(O)c(CN3CCOCC3)c12)C1CC1,nt,nt,2.3,nt,nt,nt
COCCn1c(=N)c(C(=O)NCc2ccco2)cc2c(=O)n3cc(C)ccc3nc21,2.0,nt,-9.6,1.7,-2.4,65.9*
CC(=O)Nc1ccc2nc(CN3CCC(CO)(CCc4ccccc4)CC3)ccc2c1,3.7,nt,162.4*,-0.7,-18.3,-4.9
CCCCNC(=S)NNC(=O)c1ccc2c(c1)OCO2,2.0,nt,nt,141.7*,-8.1,2.4
C[C@@H]1CCCCO[C@@H](CN(C)Cc2ccc3c(c2)OCO3)[C@@H](C)CN([C@H](C)CO)C(=O)c2cc(NC(=O)c3ccncc3)ccc2O1,-0.7,-0.2,14.2[16.7 µM],3.3,23.4,nt
COC(=O)c1ccc(C2C(Oc3ccc(OC)cc3)C(=O)N2CCc2ccc(F)cc2)cc1 (stereo not drawn),nt,nt,-1.0,nt,113.4*,nt
CCOC(=O)[C@]12CCC=C1N(CCC1=CCCCC1)C(=O)[C@H](CC(=O)NCc1ccccc1)C2,3.6,nt,nt,-8.9,-41.8,-0.2
CC(C)c1cn(CC[C@H]2CC[C@H](NC(=O)C3CCC3)[C@@H](CO)O2)nn1,0.4,-0.8,nt,-5.1,10.3,2.3
CCCC(=O)Nc1ccc2c(c1)C(=O)N(C)C[C@H](OC)[C@H](C)CN(Cc1ccccc1)[C@@H](C)CO2,-1.6,-0.1,15.4[16.7 µM],-2.3,-4.0,-4.4
CCC(C)(C)C1CCc2[nH]nc(C(=O)NCc3ccc(Cl)cc3)c2C1 (stereo not drawn),0.9,0.1,2.4,-12.6,0.2,nt
CCS(=O)(=O)N1CCCCN2[C@H](C1)[C@@H](c1ccc(C#Cc3ccccc3OC)cc1)[C@@H]2CO,4.8,0.3,-9.7[16.7 µM],40.1*,13.0,1.7
Cc1cc(C)n(-c2nc(SCC(=O)O)c3c4c(sc3n2)COC(C)(C)C4)n1,2.1,-0.1,nt,1.9,43.4*,nt
C[C@H](CO)N1C[C@H](C)[C@@H](CN(C)Cc2ccc(C(=O)Nc3ccccc3N)cc2)Oc2c(NC(=O)c3ccncc3)cccc2C1=O,-0.4,8.6,-1.1[16.7 µM],4.6,4.1,-0.8
Cc1ccc(S(=O)(=O)Nc2ccc3c(c2)CC(=O)N([C@H](C)CO)C[C@@H](C)[C@@H](CN(C)C(=O)Nc2ccc(F)cc2)O3)cc1,0.0,0.0,9.7[16.7 µM],24.8*,24.3,1.2
Cc1noc(C)c1S(=O)(=O)Nc1ccc2c(c1)CC(=O)N([C@H](C)CO)C[C@@H](C)[C@@H](CN(C)C(=O)NC(C)C)O2,1.0,-0.1,12.3[16.7 µM],45.7*,15.4,4.8
COc1ccccc1CCn1cnc(-c2ccccc2F)c1CC(C)C,1.6,-0.3,nt,-8.6,41.9*,2.4
CCN1[C@H](C(=O)Nc2ccccc2)[C@@H](CO)[C@@H]2Cn3c(ccc(-c4ccccc4)c3=O)[C@@H]21,0.7,-0.1,-4.0[16.7 µM],-3.8,-4.5,-1.3
CC1C(=O)N(Cc2cn(CC3CCCCC3)nn2)CCS(=O)(=O)N1Cc1ccc(-c2ccc(Cl)c(Cl)c2)cc1 (stereo not drawn),-3.4,-0.8,-8.2,56.6*,-1.1,-1.0
O=C(O)c1ccccc1NS(=O)(=O)c1cccc(NS(=O)(=O)c2cc(Br)ccc2Br)c1,nt,nt,-4.5,-6.0,nt,33.1*
Cc1noc(C)c1NC(=O)N(C)C[C@H]1Oc2ccc(NS(=O)(=O)c3cccs3)cc2C(=O)N([C@H](C)CO)C[C@@H]1C,1.3,255.2*!,0.7[16.7 µM],-14.2,8.3,1.5
COC(=O)C1=C(C)N(Cc2cccc(C(F)(F)F)c2)C(=NCc2ccc(C(F)(F)F)cc2)NC1c1ccc(Cl)cc1 (stereo not drawn),-0.7,-0.3,nt,-0.4,nt,-2.9
O=C1NCCOCn2nncc2CC[C@@H]1Cc1ccccc1,nt,nt,nt,nt,16.9,nt
C[C@@H]1C=CCCO[C@]12C(=O)N(CC1CC1)c1ccccc12,0.0,0.1,nt,8.2,18.0,2.0
COc1ccc(S(=O)(=O)Nc2ccc3c(c2)C(=O)N([C@H](C)CO)C[C@H](C)[C@@H](CN(C)C(=O)Nc2ccc(F)cc2)OCCCC[C@@H](C)O3)cc1,-3.0,0.0,19.3[16.7 µM],7.0,-2.7,-0.5

# Assay outcomes (PubChem)
